In ChEMBL document CHEMBL1158069, “Antiplasmodial metabolites isolated from the marine octocoral Muricea austera” (J Nat Prod, 2006):

Assays:
[1] = test system: Plasmodium falciparum; experiment: Antiplasmodial activity against chloroquine-resistant Plasmodium falciparum W2 as parasite DNA microfluorimetric assay; assay type: functional, organism-based
In short: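 P. falciparum W2 (chloroquine-resistant) grown by the Trager–Jensen method at 2% hematocrit in RPMI 1640 with 10% human serum. Growth inhibition read microfluorimetrically by PicoGreen intercalation into parasite DNA. IC50 in µM.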

[2] = test system: Trypanosoma cruzi; experiment: Antitrypanosomal activity against Trypanosoma cruzi Tulahuen C4 infected in african green monkey Vero cells assessed as growth inhibition of […] by beta-galactosidase reporter gene assay; assay type: functional, organism-based
In short: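 Recombinant Tulahuen clone C4 expressing β-galactosidase reporter; […] grown inside Vero cells with test samples. β-Gal cleavage of chlorophenol red-β-D-galactoside (CPRG) read colorimetrically at 570 nm. IC50 taken as concentration giving 50% inhibition of parasite growth versus untreated control, on duplicate samples.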

| SMILES | IC50 [1] [µM] | IC50 [2] [µM] |
| --- | --- | --- |
| O=C(CCCCC(=O)NCCc1ccc(O)cc1)NCCc1ccc(O)cc1 | 117 |  |
| CCCCCCCCCC(=O)NCCc1ccc(O)cc1 | 72 |  |
| NCCc1ccc(O)cc1 [TYRAMINE] | 160 |  |
| C=C[C@H]1CC[C@H]2[C@@H]3CC=C4C[C@@H](O[C@@H]5OC[C@@H](O)[C@@H](OC(C)=O)[C@@H]5O)CC[C@]4(C)[C@H]3CC[C@]12C | 67 | 96 |
| O=C(NCCc1ccc(OC(=O)c2ccccc2)cc1)c1ccccc1 | 64 |  |
| CO[C@@H]1O[C@H](C)[C@H](OC(=O)c2ccccc2)[C@H](OC(=O)c2ccccc2)[C@H]1OC(=O)c1ccccc1 | 36 | > 50 |
| CO[C@@H]1OC[C@H](OC(=O)c2ccccc2)[C@H](OC(=O)c2ccccc2)[C@H]1OC(=O)c1ccccc1 | 21 | > 50 |
| CCCCCCCCCCCC(=O)NCCc1cc(Br)c(O)c(Br)c1 | 17 |  |
| CCCCCCCCCCCCCC(=O)NCCc1ccc(O)cc1 | 34 |  |
| O=C(NCCc1ccc(O)cc1)c1ccccc1 | > 50 |  |
| CC[C@H](O)CC(=O)NCCc1ccc(O)cc1 | > 50 |  |
| CCCCCCCCC/C(C)=C\C(=O)NCCc1ccc(O)cc1 | 36 | > 50 |
| O=CNCCc1ccc(O)cc1 | > 50 |  |
| CCCCO[C@@H]1OC[C@H](OC(C)=O)[C@H](OC(C)=O)[C@H]1OC(C)=O | > 50 | > 50 |
| CCCCCCCCCCCCNC(=O)CCc1ccc(O)cc1 | 24 |  |
| CC/C=C\C/C=C\C/C=C\CCCC(=O)NCCc1ccc(O)cc1 | 38 |  |
| CO[C@H]1O[C@H](C)[C@H](OC(=O)c2ccccc2)[C@H](OC(=O)c2ccccc2)[C@H]1OC(=O)c1ccccc1 | 43 | > 50 |

| SMILES | IC50 [1] [µM] | IC50 [2] [µM] |
| --- | --- | --- |
| CO[C@@H]1O[C@H](COC(=O)c2ccccc2)[C@H](OC(=O)c2ccccc2)[C@H](OC(=O)c2ccccc2)[C@H]1OC(=O)c1ccccc1 | > 50 | > 50 |
| CCCCCCCCCCCC(=O)O[C@@H]1[C@@H](OC(=O)CCCCCCCCCCC)[C@@H](OC)OC[C@@H]1OC(=O)CCCCCCCCCCC | > 50 | > 50 |
| C=C[C@]1(C)Cc2occ(C)c2C[C@H]1C(=C)OC(C)=O | 42 | 173 |
| CC1CS(=O)(=O)CCN1/N=C/c1ccc([N+](=O)[O-])o1 (stereo not given) [NIFURTIMOX] |  | 11 |
| C=C[C@H]1CC[C@H]2[C@@H]3CC=C4C[C@@H](O[C@@H]5OC[C@@H](OC(C)=O)[C@@H](O)[C@@H]5O)CC[C@]4(C)[C@H]3CC[C@]12C | 80 | 101 |
| CC(=O)NCCc1ccc(O)cc1 | > 50 |  |
| C=C[C@H]1CC[C@H]2[C@@H]3CC=C4C[C@@H](O[C@@H]5OC[C@@H](OC(C)=O)[C@@H](OC(C)=O)[C@@H]5OC(C)=O)CC[C@]4(C)[C@H]3CC[C@]12C | 28 | 28 |
| CO[C@H]1OC[C@H](OC(=O)c2ccccc2)[C@H](OC(=O)c2ccccc2)[C@H]1OC(=O)c1ccccc1 | 35 | > 50 |
| CCCCCCC(O)CCCCCCCCCCC(=O)NCCc1ccc(O)cc1 (stereo not given) | 62 |  |
| O[C@@H]1[C@@H](O)[C@@H](O)CO[C@H]1O [L-ARABINOSE] | > 50 | > 50 |
| CCCCCCCCCCCC(=O)O[C@@H]1[C@@H](OC(=O)CCCCCCCCCCC)[C@H](OC)OC[C@@H]1OC(=O)CCCCCCCCCCC | > 50 | > 50 |
| CO[C@H]1O[C@H](COC(=O)c2ccccc2)[C@H](OC(=O)c2ccccc2)[C@H](OC(=O)c2ccccc2)[C@H]1OC(=O)c1ccccc1 | 29 | > 50 |
| CCCCCCCCCC(C)CC(=O)NCCc1ccc(O)cc1 (stereo not given) | 45 | > 50 |
| CCCCCCCCCCCC(=O)NCCc1ccc(O)cc1 | 47 |  |
| CO[C@@H]1OC[C@H](OC(C)=O)[C@H](OC(C)=O)[C@H]1OC(C)=O | > 50 | > 50 |
| CC(=O)O/C1=C/Cc2c(C)coc2C/C(C)=C/CC1 | > 50 |  |
